# Experimental data as given in ChEMBL document CHEMBL4130384, “Design, synthesis and biological evaluation of novel 2-methoxyestradiol analogs as dual selective estrogen receptor modulators (SERMs) and antiangiogenic agents” (Eur J Med Chem, 2017).
# Activity calls are given as the source filed them. The calls are words filed in the database; no cut-off is given here.
# Assays:
# HepG2 = test: Antiproliferative activity against human HepG2 cells after 48 hrs by MTT assay; assay type: functional, cell-based; settings: HepG2, 48 h
# Procedure, shortened: (§1)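 Cells grown in RPMI1640 with 10% FBS and penicillin/streptomycin at 37 °C, 5% CO2. Seeded at 1 × 10^5/mL, grown 24 h, then exposed to compound at 1 × 10^-4 to 1 × 10^-7 mol/L for 48 h. Controls received medium with 1% DMSO. MTT 4 h, formazan dissolved in DMSO, absorbance at 490 nm; IC50 derived.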
# PC-3 = test: Antiproliferative activity against human PC3 cells after 48 hrs by MTT assay; assay type: functional, cell-based; settings: PC-3, 48 h; procedure, shortened: as §1
# HUVEC = test: Antiproliferative activity against HUVEC after 48 hrs by MTT assay; assay type: functional, cell-based; settings: Homo sapiens; procedure, shortened: as §1
# MCF7 [1] = test: Antiproliferative activity against human MCF7 cells after 48 hrs by MTT assay; assay type: functional, cell-based; settings: MCF7, 48 h; procedure, shortened: as §1
# Ishikawa [2] = test: Antiproliferative activity against human Ishikawa cells assessed as suppression of proliferation at 10 uM after 48 hrs by MTT assay relative to control; assay type: functional
# Ishikawa [3] = test: Antiproliferative activity against human Ishikawa cells after 48 hrs by MTT assay; assay type: functional, cell-based; procedure, shortened: as §1
# MCF7 [4] = test: Cell cycle arrest in human MCF7 cells assessed as S phase accumulation at 1 uM after 6 hrs by propidium iodide staining based flow cytometry (reference value: 33.14%); assay type: functional
# Procedure, shortened: (§2)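 MCF-7 cells plated at 3 × 10^5 per well and left overnight, then treated in serum-free medium with a DMSO reference control. Cells fixed in 70% ice-cold ethanol, washed in PBS, stained with propidium iodide at 4 °C. Flow cytometry gave percentages in G1, S and G2/M phases. Mean ± SEM of three independent experiments.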
# Chorioallantoic membrane [5] = test: In vivo antiangiogenic activity in chicken fertilized egg chorioallantoic membrane at 40 uM after 72 hrs; assay type: functional, organism-based; settings: Gallus gallus
# Procedure, shortened: (§3)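 Fertilized eggs incubated 7 days at 37 °C, 5% CO2, with saturated humidity. A ~1 cm2 shell window exposed the CAM. Compounds in DMSO were applied on sterile methyl cellulose filter papers placed on the CAM, with PBS as blank. Window taped shut, eggs incubated 72 h at 37 °C, 60% relative humidity.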
# MCF7 [6] = test: Cell cycle arrest in human MCF7 cells assessed as G2/M phase accumulation at 2 uM after 6 hrs by propidium iodide staining based flow cytometry (reference value: 22.46%); assay type: functional; procedure, shortened: as §2
# MCF7 [7] = test: Effect on AIM2 mRNA expression in human MCF7 cells at 0.5 to 2 uM by RT-PCR method; assay type: functional, cell-based
# Procedure, shortened: (§4)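 AIM2 mRNA, an ER-independent reference transcript, measured in treated MCF-7 cells by real-time PCR. Normalized to GAPDH and quantified by the ΔΔCT method. Mean ± SD, n = 3.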
# MCF7 [8] = test: Cell cycle arrest in human MCF7 cells assessed as S phase accumulation at 2 uM after 6 hrs by propidium iodide staining based flow cytometry (reference value: 33.14%); assay type: functional; procedure, shortened: as §2
# MCF7 [9] = test: Cell cycle arrest in human MCF7 cells assessed as G2/M phase accumulation after 6 hrs by propidium iodide staining based flow cytometry; assay type: functional; procedure, shortened: as §2
# MCF7 [10] = test: Cell cycle arrest in human MCF7 cells assessed as G0/G1 phase accumulation at 2 uM after 6 hrs by propidium iodide staining based flow cytometry (reference value: 42.62%); assay type: functional; procedure, shortened: as §2
# Chorioallantoic membrane [11] = test: In vivo antiangiogenic activity in chicken fertilized egg chorioallantoic membrane after 72 hrs; assay type: functional, organism-based; settings: Gallus gallus; procedure, shortened: as §3
# [12] = target: T1, Estrogen receptor (Homo sapiens) (UniProt P03372); test: Inhibition of estrogen receptor in human MCF7 cells assessed as inhibition of estradiol-induced PgR mRNA expression by RT-PCR method relative to control; assay type: cell-based
# T1 sequence (whole entry): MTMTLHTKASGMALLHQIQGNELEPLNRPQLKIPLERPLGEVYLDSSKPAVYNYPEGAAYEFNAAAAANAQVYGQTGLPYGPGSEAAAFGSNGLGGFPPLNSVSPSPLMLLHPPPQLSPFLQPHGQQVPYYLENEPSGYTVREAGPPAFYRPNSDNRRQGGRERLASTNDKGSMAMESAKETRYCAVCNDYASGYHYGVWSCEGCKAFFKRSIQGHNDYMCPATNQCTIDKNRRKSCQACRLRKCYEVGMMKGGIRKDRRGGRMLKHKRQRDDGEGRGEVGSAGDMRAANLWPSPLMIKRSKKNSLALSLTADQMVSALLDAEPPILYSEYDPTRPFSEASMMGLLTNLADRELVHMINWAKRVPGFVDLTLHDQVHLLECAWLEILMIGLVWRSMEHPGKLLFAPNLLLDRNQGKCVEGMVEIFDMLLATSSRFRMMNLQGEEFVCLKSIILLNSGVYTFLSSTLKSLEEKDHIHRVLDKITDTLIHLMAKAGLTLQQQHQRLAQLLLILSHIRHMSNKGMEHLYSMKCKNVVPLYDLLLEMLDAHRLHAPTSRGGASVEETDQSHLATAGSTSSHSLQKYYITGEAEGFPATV
# Procedure, shortened: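 MCF-7 cells stimulated with 10 nM E2 and co-treated with compound. PgR mRNA measured by real-time PCR, normalized to GAPDH and quantified by the ΔΔCT method. The 10 nM E2 level was set as 100%. Mean ± SD, n = 3.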
# MCF7 [13] = test: Cell cycle arrest in human MCF7 cells assessed as G0/G1 phase accumulation at 1 uM after 6 hrs by propidium iodide staining based flow cytometry (reference value: 42.62%); assay type: functional; procedure, shortened: as §2
# MCF7 [14] = test: Cell cycle arrest in human MCF7 cells assessed as G2/M phase accumulation at 1 uM after 6 hrs by propidium iodide staining based flow cytometry (reference value: 22.46%); assay type: functional; procedure, shortened: as §2
# MCF7 [15] = test: Effect on AIM2 mRNA expression in human MCF7 cells at 2 uM by RT-PCR method; assay type: functional, cell-based; procedure, shortened: as §4
SMILES,IC50 (HepG2),IC50 (PC-3),IC50 (HUVEC),IC50 (MCF7 [1]),Activity (Ishikawa [2]),IC50 (Ishikawa [3]),Activity (MCF7 [4]),Activity (Chorioallantoic membrane [5]),Activity (MCF7 [6]),Activity (MCF7 [7]),Activity (MCF7 [8]),Activity (MCF7 [9]),Activity (MCF7 [10]),Activity (Chorioallantoic membrane [11]),inhibition [12],Activity (MCF7 [13]),Activity (MCF7 [14]),Activity (MCF7 [15])
COc1ccc2c(c1)CC[C@@H]1[C@@H]2[C@H](OC(=O)c2ccc(NC(=O)CN(C)C)cc2)C[C@]2(C)[C@@H](OC)CC[C@@H]12,3.42 µM,6.49 µM,6.97 µM,34.3 µM,Active,15.6 µM,,,,,,,,,,,,
COc1ccc2c(c1)CC[C@@H]1[C@@H]2[C@H](OC(=O)c2ccc(NC(=O)CN3CCN(C)CC3)cc2)C[C@]2(C)[C@@H](OC)CC[C@@H]12,8.12 µM,18.1 µM,5.88 µM,12.9 µM,Active,7.52 µM,,,,,,,,,,,,
COCOc1ccc2c(c1)CC[C@@H]1[C@@H]2[C@H](OC(=O)c2ccc(NC(=O)CN3CCN(C)CC3)cc2)C[C@]2(C)[C@@H](OCOC)CC[C@@H]12,2.73 µM,2.85 µM,5.23 µM,4.06 µM,Active,7.75 µM,34.82%,Active,51.41%,inactive,34.57%,Dose-dependent effect,14.63%,Dose-dependent effect,Dose-dependent effect,21.47%,41.9%,
COCOc1ccc2c(c1)CC[C@@H]1[C@@H]2[C@H](OC(=O)c2ccc(NC(=O)CN3CCCC3)cc2)C[C@]2(C)[C@@H](OCOC)CC[C@@H]12,25.4 µM,17.1 µM,9.28 µM,14.3 µM,Active,7.3 µM,,,,,,,,,,,,
COCOc1ccc2c(c1)CC[C@@H]1[C@@H]2[C@H](OC(=O)c2ccc(NC(=O)CN(C)C)cc2)C[C@]2(C)[C@@H](OCOC)CC[C@@H]12,23.5 µM,17.6 µM,17.7 µM,28 µM,Active,28.5 µM,,,,,,,,,,,,
COc1cc2c(cc1O)CC[C@@H]1[C@@H]2CC[C@]2(C)[C@@H](O)CC[C@@H]12 [2-METHOXYESTRADIOL],11 µM,12.3 µM,14.2 µM,6.01 µM,Active,8.96 µM,,,,,,,,,,,,
CN1CCN(CC(=O)Nc2ccc(C(=O)O[C@@H]3C[C@]4(C)[C@@H](O)CC[C@H]4[C@@H]4CCc5cc(O)ccc5[C@H]43)cc2)CC1,15.1 µM,19.4 µM,37 µM,29.6 µM,Active,9.66 µM,,,,,,,,,,,,
C[C@]12C[C@@H](OC(=O)c3ccc(NC(=O)CN4CCCC4)cc3)[C@@H]3c4ccc(O)cc4CC[C@H]3[C@@H]1CC[C@@H]2O,21.1 µM,39.1 µM,36.1 µM,34.7 µM,Active,17.3 µM,,,,,,,,,,,,
COc1cc2c(cc1OC)[C@@H]1[C@@H](CC2)[C@@H]2CC[C@H](OC)[C@@]2(C)C[C@H]1OC(=O)c1ccc(NC(=O)CN(C)C)cc1,1.78 µM,8.94 µM,5.88 µM,28.2 µM,Active,6.32 µM,,,,,,,,,,,,
COc1ccc2c(c1)CC[C@@H]1[C@@H]2[C@H](OC(=O)c2ccc(NC(=O)CN3CCCC3)cc2)C[C@]2(C)[C@@H](OC)CC[C@@H]12,8.64 µM,10.6 µM,3.69 µM,13.7 µM,Active,4.79 µM,,,,,,,,,,,,
CC/C(=C(\c1ccccc1)c1ccc(OCCN(C)C)cc1)c1ccccc1 [TAMOXIFEN],,,,,-60.1%,,,,,,,,,,,,,inactive
COc1cc2c(cc1OC)[C@@H]1[C@@H](CC2)[C@@H]2CC[C@H](OC)[C@@]2(C)C[C@H]1OC(=O)c1ccc(NC(=O)CN2CCCC2)cc1,3.05 µM,3.74 µM,2.63 µM,15 µM,Active,5.51 µM,,,,,,,,,,,,
COc1cc2c(cc1OC)[C@@H]1[C@@H](CC2)[C@@H]2CC[C@H](OC)[C@@]2(C)C[C@H]1OC(=O)c1ccc(NC(=O)CN2CCN(C)CC2)cc1,5.22 µM,4.29 µM,4.85 µM,4.33 µM,Active,5.55 µM,31.14%,Active,49.19%,inactive,33.77%,Dose-dependent effect,17.78%,Dose-dependent effect,Dose-dependent effect,25.95%,44.06%,
CN(C)CC(=O)Nc1ccc(C(=O)O[C@@H]2C[C@]3(C)[C@@H](O)CC[C@H]3[C@@H]3CCc4cc(O)ccc4[C@H]32)cc1,8.92 µM,23.4 µM,32 µM,47.2 µM,Active,37.5 µM,,,,,,,,,,,,
